Assay results from different studies.
Protocols differ between the studies behind these lines.
LRRK2 G2019S: Leucine-rich repeat serine/threonine-protein kinase 2 (LRRK2, Homo sapiens, UniProt Q5S007, G2019S)
LRRK2: Leucine-rich repeat serine/threonine-protein kinase 2 (LRRK2, Homo sapiens, UniProt Q5S007)

SMILES	target	assay	setting	measurement	result
Nc1ncc(-c2nc(N3CCOCC3)nc(N3CCOCC3)n2)c(C(F)F)n1	LRRK2 G2019S	binding, competition with immobilised ligand	10 µM	remaining binding	91%
Cn1cncc1[C@@](O)(COc1ccc(C#N)cc1-c1ccc(OC(F)(F)F)cc1)c1ccc(C#N)cc1	LRRK2 G2019S	cell-free assay, competition with immobilised ligand	1 µM	remaining binding	91%
C#Cc1n[nH]c2c(-c3cn(C(C)c4ccccn4)c(=O)[nH]c3=O)cc(F)cc12 (stereo not drawn)	LRRK2	enzyme activity, inhibitor	1 µM	inhibition	-0.2%
Cn1cc(-c2cccc(N3CCc4c(sc5c4CC(C)(C)C5)C3=O)c2CO)cc(Nc2ccncn2)c1=O	LRRK2	enzyme activity, inhibitor	1 µM	inhibition	-1%
CC(C)(C)c1cc(C=C(C#N)C#N)cc(Br)c1O	LRRK2	enzyme activity, inhibitor	0.5 µM	remaining activity	109%
N#CC1(c2ccccn2)CCN(Cc2cc(C(=O)O)c(=O)n3ccccc23)CC1	LRRK2 G2019S	cell-free assay, competition with immobilised ligand	1 µM	remaining binding	100%
Cc1nn(C)cc1-c1nc2c(N3CCN(Cc4ccc(Cl)cc4)CC3)c(Cl)cnc2[nH]1	LRRK2 G2019S	binding, competition with immobilised ligand	1 µM	remaining binding	85%
O=c1[nH]c2ccccc2n1C1CCN(Cc2ccc(-c3[nH]c4cc5ncnc5cc4nc3-c3ccccc3)cc2)CC1	LRRK2	cell-free assay	0.5 µM	remaining signal	103%
COc1ncccc1-c1cnn2ccc(N3CCN(C(=O)OC(C)C)CC3)nc12	LRRK2	binding, competition with immobilised ligand	1 µM	remaining binding	87%
